The source made the active and inactive calls. The calls are words filed in the database; no cut-off is given here.
Tests used:
[1] = biological target: T1, Glutamate receptor ionotropic, kainate 1 (Homo sapiens, UniProt P39086); assay: Antagonist activity at human homomeric GluR5 expressed in HEK293 cells assessed as inhibition of intracellular calcium concentration by FLIPR assay; assay type: functional, cell-based
[2] = biological target: T1, Glutamate receptor ionotropic, kainate 1; assay: Displacement of [3HATPA from human recombinant GluR5
How it was run: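 GluR5 HEK293 membranes were washed in 50 mM Tris-HCl (pH 7.1) at 0–4 °C and centrifuged at 27000g. 46–84 μg protein was incubated with 3 nM [³H]ATPA for 60 min at 2 °C. Nonspecific binding was defined with 0.6 mM Glu. Binding was stopped by rapid filtration and counted by liquid scintillation. Compounds were tested at 3–30 μM.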

Glutamate receptor 2 = Glutamate receptor 2 (Rattus norvegicus, UniProt P19491); assay: Antagonist activity at rat homomeric recombinant GluR2 expressed in HEK293 cells assessed as inhibition of intracellular calcium concentration by FLIPR assay; assay type: functional, cell-based
How it was run: (§1)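 Cells were loaded with 2 μM Fluo-4-AM for 30 min at room temperature and washed into Na⁺-free Ringer at pH 7.4. All solutions contained 100 μM cyclothiazide. The Ca²⁺ rise was read by FLIPR at room temperature. Solvent (EtOH or DMSO) was ≤1.0%.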

Mus musculus = assay: Effect on ATPA-induced rigidity in mouse dosed intravenously 30 mins before ATPA administration; assay type: functional; conditions: iv
How it was run: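 Female NMRI mice (20–25 g) received test substance iv (n = 8 per dose) 30 min before iv ATPA at 30 mg/kg. ATPA was given at 3 mg/mL in saline, pH 7. Rigidity was scored 30 min after ATPA as loss of righting and lack of movement on a 45° grid. Results were taken as the percent of mice rigid, and ED50 was derived.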

[3] = biological target: Glutamate receptor ionotropic, kainate 2 (Homo sapiens, UniProt Q13002); assay: Antagonist activity at human homomeric GluR6 expressed in HEK293 cells assessed as inhibition of intracellular calcium concentration by FLIPR assay; assay type: functional, cell-based
How it was run: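 Stably transfected HEK293 cells were grown in DMEM with 10% FCS at 37 °C. Cells were plated on PEI-coated plates 24 h before loading with 2 μM Fluo-4-AM for 60 min at room temperature, then washed into Na⁺-free Ringer at pH 7.4. Test compound was preincubated 1.5 min, then 0.2 μM domoic acid (final) was added. The Ca²⁺ rise was read by FLIPR (ex 488 nm, em 510–570 nm). IC50 reported.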

Glutamate receptor 3 = Glutamate receptor 3 (Rattus norvegicus, UniProt P19492); assay: Antagonist activity at rat homomeric recombinant GluR3 expressed in HEK293 cells assessed as inhibition of intracellular calcium concentration by FLIPR assay; assay type: functional, cell-based
How it was run: as §1, with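 “AMPA-subunit HEK293 lines were grown with 100 μg/mL SPD 502 in the medium. Cells” for “Cells”, “cyclothiazide. Test compound was preincubated 1.5 min before 25 μM Glu (final) was added.” for “cyclothiazide.”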

Glutamate receptor 1 = Glutamate receptor 1 (Rattus norvegicus, UniProt P19490); assay: Antagonist activity at rat homomeric recombinant GluR1 expressed in HEK293 cells assessed as inhibition of intracellular calcium concentration by FLIPR assay; assay type: functional, cell-based
How it was run: as §1, with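 “AMPA-subunit HEK293 lines were grown with 100 μg/mL SPD 502 in the medium. Cells” for “Cells”, “cyclothiazide. Test compound was preincubated 1.5 min before 25 μM Glu (final) was added.” for “cyclothiazide.”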

Glutamate receptor 4 = Glutamate receptor 4 (Rattus norvegicus, UniProt P19493); assay: Antagonist activity at rat homomeric recombinant GluR4 expressed in HEK293 cells assessed as inhibition of intracellular calcium concentration by FLIPR assay; assay type: functional, cell-based
How it was run: as §1, with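 “AMPA-subunit HEK293 lines were grown with 100 μg/mL SPD 502 in the medium. Cells” for “Cells”, “cyclothiazide. Test compound was preincubated 1.5 min before 25 μM Glu (final) was added.” for “cyclothiazide.”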

[4] = biological target: Glutamate receptor 3 (Rattus norvegicus) (UniProt P19492); assay: Antagonist activity at rat homomeric recombinant GluR3 expressed in HEK293 cells assessed as inhibition of intracellular calcium concentration at 30 uM by FLIPR assay; assay type: functional, cell-based
How it was run: as §1, with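 “AMPA-subunit HEK293 lines were grown with 100 μg/mL SPD 502 in the medium. Cells” for “Cells”, “cyclothiazide. Test compound was preincubated 1.5 min before 25 μM Glu (final) was added.” for “cyclothiazide.”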

[5] = biological target: Glutamate receptor 4 (Rattus norvegicus) (UniProt P19493); assay: Antagonist activity at rat homomeric recombinant GluR4 expressed in HEK293 cells assessed as inhibition of intracellular calcium concentration at 30 uM by FLIPR assay; assay type: functional, cell-based
How it was run: as §1, with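 “AMPA-subunit HEK293 lines were grown with 100 μg/mL SPD 502 in the medium. Cells” for “Cells”, “cyclothiazide. Test compound was preincubated 1.5 min before 25 μM Glu (final) was added.” for “cyclothiazide.”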

[6] = biological target: Glutamate receptor 2 (Rattus norvegicus) (UniProt P19491); assay: Antagonist activity at rat homomeric recombinant GluR2 expressed in HEK293 cells assessed as inhibition of intracellular calcium concentration at 30 uM by FLIPR assay; assay type: functional, cell-based
How it was run: as §1, with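 “AMPA-subunit HEK293 lines were grown with 100 μg/mL SPD 502 in the medium. Cells” for “Cells”, “cyclothiazide. Test compound was preincubated 1.5 min before 25 μM Glu (final) was added.” for “cyclothiazide.”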

[7] = biological target: Glutamate receptor 1 (Rattus norvegicus) (UniProt P19490); assay: Antagonist activity at rat homomeric recombinant GluR1 expressed in HEK293 cells assessed as inhibition of intracellular calcium concentration at 30 uM by FLIPR assay; assay type: functional, cell-based
How it was run: as §1, with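 “AMPA-subunit HEK293 lines were grown with 100 μg/mL SPD 502 in the medium. Cells” for “Cells”, “cyclothiazide. Test compound was preincubated 1.5 min before 25 μM Glu (final) was added.” for “cyclothiazide.”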

Sequence of Glutamate receptor 3 (P19492 whole entry): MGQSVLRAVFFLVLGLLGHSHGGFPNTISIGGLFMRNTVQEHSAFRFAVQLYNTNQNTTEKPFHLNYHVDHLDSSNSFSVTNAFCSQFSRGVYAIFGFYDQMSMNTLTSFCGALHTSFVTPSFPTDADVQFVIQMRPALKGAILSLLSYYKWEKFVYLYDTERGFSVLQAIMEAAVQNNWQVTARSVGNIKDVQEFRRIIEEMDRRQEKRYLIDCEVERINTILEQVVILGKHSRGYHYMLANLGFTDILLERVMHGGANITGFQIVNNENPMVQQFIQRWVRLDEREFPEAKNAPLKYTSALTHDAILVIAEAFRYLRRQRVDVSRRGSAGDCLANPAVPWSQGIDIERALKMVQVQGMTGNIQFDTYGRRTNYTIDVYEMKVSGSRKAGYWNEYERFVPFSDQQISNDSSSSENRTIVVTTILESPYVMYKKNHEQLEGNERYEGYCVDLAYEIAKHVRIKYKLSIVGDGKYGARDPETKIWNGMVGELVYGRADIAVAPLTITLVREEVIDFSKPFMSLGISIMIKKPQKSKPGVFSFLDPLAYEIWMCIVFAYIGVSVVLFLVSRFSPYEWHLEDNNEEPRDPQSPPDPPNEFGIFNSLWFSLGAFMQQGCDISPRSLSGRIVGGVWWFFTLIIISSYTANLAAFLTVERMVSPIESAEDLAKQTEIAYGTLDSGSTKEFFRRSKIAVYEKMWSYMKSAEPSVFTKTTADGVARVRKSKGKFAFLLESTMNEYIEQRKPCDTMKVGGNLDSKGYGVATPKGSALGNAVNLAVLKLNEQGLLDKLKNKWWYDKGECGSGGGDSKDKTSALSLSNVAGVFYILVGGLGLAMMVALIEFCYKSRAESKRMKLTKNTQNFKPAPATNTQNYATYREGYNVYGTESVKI
Sequence of Glutamate receptor 3 (Rattus norvegicus) (P19492 whole entry): as above
Sequence of Glutamate receptor ionotropic, kainate 2 (Q13002 whole entry): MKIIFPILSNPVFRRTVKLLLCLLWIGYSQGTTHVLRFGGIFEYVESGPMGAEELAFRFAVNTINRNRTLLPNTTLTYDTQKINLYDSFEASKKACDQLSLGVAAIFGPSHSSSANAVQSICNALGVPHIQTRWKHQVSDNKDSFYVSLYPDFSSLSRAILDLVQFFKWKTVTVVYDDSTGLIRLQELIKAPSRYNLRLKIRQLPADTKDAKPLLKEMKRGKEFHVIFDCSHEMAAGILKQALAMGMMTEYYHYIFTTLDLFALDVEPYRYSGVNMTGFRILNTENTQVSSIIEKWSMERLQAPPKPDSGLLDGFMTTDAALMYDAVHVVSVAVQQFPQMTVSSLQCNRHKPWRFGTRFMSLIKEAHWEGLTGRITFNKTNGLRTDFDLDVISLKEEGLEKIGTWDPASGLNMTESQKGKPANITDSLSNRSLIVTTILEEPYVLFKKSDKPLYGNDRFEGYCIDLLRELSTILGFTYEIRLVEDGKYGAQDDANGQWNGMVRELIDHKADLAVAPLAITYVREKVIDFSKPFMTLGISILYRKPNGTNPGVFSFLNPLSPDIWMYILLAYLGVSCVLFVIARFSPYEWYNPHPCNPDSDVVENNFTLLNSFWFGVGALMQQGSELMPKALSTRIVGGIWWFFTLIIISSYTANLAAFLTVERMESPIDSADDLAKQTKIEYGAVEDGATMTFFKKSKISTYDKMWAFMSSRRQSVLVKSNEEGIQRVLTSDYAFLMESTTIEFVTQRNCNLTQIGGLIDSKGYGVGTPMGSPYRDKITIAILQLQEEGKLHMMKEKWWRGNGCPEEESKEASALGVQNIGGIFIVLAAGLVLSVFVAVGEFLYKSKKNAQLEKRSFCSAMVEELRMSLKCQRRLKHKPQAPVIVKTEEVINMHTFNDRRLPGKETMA
Sequence of Glutamate receptor 4 (Rattus norvegicus) (P19493 whole entry): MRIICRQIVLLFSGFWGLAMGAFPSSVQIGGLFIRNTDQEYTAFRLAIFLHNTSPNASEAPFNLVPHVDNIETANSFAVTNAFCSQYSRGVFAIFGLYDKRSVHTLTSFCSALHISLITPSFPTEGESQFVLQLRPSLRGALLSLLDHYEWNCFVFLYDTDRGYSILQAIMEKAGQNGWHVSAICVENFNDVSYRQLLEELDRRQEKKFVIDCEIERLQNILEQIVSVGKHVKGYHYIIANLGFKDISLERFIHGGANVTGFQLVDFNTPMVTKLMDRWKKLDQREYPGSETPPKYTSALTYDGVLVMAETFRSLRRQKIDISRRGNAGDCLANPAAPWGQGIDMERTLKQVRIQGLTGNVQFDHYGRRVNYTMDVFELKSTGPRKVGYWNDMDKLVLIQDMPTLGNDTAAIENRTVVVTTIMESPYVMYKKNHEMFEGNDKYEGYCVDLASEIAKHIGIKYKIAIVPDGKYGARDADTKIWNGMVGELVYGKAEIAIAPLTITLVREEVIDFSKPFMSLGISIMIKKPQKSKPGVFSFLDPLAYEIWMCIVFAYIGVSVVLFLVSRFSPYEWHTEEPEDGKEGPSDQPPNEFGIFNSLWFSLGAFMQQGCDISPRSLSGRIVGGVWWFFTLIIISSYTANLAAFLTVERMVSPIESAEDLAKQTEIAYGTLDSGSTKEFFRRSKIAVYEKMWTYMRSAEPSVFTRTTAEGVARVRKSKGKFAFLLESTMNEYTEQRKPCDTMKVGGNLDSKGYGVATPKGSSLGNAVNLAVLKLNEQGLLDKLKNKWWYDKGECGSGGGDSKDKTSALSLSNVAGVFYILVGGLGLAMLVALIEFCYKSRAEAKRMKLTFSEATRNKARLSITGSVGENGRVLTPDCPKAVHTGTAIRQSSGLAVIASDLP
Sequence of Glutamate receptor 4 (P19493 whole entry): as above
Sequence of Glutamate receptor 1 (P19490 whole entry): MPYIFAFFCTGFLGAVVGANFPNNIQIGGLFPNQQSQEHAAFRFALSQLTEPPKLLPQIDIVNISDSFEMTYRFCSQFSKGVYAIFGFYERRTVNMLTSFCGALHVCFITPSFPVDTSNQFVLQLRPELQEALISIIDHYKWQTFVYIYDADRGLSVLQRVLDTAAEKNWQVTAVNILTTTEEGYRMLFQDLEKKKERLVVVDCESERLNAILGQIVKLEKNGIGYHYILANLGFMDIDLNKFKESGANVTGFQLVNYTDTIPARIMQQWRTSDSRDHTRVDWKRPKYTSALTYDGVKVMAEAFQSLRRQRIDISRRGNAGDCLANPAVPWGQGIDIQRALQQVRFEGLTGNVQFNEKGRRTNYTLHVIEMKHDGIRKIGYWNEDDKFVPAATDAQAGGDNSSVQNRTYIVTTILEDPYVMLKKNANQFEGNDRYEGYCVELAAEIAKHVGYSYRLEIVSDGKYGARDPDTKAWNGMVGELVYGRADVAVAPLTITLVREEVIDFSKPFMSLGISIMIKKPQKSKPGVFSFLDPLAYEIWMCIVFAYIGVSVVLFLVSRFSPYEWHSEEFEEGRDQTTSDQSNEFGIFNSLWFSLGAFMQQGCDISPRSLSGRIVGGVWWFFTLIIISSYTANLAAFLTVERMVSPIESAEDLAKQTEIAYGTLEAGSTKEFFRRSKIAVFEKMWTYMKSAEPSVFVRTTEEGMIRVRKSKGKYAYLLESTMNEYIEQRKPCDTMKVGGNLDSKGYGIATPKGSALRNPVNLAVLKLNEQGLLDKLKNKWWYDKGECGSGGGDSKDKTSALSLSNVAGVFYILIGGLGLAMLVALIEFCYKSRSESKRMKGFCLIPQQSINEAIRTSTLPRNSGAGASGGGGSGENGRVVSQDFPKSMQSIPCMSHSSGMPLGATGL
Sequence of Glutamate receptor 1 (Rattus norvegicus) (P19490 whole entry): as above
T1 sequence (P39086 whole entry): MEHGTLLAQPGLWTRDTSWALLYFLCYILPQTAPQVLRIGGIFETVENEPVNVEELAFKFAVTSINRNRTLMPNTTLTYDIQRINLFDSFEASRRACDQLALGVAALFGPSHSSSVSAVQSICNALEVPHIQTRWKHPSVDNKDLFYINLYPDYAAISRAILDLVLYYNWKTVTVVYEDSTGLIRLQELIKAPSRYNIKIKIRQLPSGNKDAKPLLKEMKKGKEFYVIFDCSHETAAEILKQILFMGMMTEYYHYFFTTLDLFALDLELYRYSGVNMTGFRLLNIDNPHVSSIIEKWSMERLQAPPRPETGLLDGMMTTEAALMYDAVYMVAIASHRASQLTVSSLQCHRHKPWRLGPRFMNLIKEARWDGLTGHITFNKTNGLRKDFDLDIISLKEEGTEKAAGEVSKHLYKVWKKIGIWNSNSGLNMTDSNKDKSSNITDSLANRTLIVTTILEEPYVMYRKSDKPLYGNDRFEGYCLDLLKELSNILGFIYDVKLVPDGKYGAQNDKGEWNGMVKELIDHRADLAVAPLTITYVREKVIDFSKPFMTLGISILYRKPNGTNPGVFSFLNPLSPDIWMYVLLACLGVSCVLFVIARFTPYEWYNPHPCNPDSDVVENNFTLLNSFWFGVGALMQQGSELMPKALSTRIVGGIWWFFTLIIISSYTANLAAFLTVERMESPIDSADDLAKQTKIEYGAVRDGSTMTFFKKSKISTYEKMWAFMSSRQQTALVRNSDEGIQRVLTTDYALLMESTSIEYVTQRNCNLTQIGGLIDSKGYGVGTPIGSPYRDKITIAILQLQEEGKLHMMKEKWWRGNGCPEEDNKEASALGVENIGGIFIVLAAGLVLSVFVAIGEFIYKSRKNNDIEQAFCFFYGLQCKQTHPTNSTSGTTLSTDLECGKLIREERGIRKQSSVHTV

O=C(Nc1cccc(Br)c1)Oc1cc(Cl)ccc1C(=O)O
IC50 [1]: > 30 µM

O=C(Nc1cccc(Br)c1)n1[nH]c(=O)c2ccc(Cl)cc21
IC50 [1]: > 50 µM

O=C(Nc1cccc(Br)c1)Nc1cc(Cl)ccc1S(=O)(=O)O
IC50 [2]: > 30 µM | IC50 [1]: 1.5 µM | IC50 (Glutamate receptor 2): > 100 µM | ED50 (Mus musculus): 29 mg/kg | IC50 [3]: 37 µM | IC50 (Glutamate receptor 3): > 100 µM | IC50 (Glutamate receptor 1): > 100 µM | IC50 (Glutamate receptor 4): > 100 µM

O=C(Nc1ccc2ccccc2c1)Nc1cc(Cl)ccc1C(=O)O
ED50 (Mus musculus): > 30 mg/kg | Activity [4]: inactive | Activity [5]: inactive | IC50 (Glutamate receptor 3): > 100 µM | Activity [6]: inactive | IC50 (Glutamate receptor 1): > 100 µM | Activity [7]: inactive | IC50 (Glutamate receptor 4): > 100 µM

N#Cc1ccc(Cl)cc1NC(=O)Nc1cccc(C(F)(F)F)c1
IC50 [1]: > 3 µM

O=C(O)Cc1ccc(Cl)cc1NC(=O)Nc1cccc(Br)c1
IC50 [2]: > 30 µM | IC50 [1]: 3.6 µM | IC50 (Glutamate receptor 2): > 100 µM | ED50 (Mus musculus): > 30 mg/kg | Activity [4]: inactive | Activity [5]: inactive | IC50 [3]: > 50 µM | IC50 (Glutamate receptor 3): > 100 µM | Activity [6]: inactive | IC50 (Glutamate receptor 1): > 100 µM | Activity [7]: inactive | IC50 (Glutamate receptor 4): > 100 µM

O=C(O)c1ccc(Cl)cc1Nc1c(Nc2cccc(Br)c2)c(=O)c1=O
IC50 [1]: > 30 µM

O=C(Nc1cccc(Br)c1)Nc1cc(Cl)ccc1[N+](=O)[O-]
IC50 [1]: > 3 µM

O=C(Nc1cccc(C(F)(F)F)c1)Nc1cc(Cl)ccc1CO
IC50 [1]: > 10 µM

O=C(Nc1cccc(Br)c1)Nc1cc(Cl)ccc1-c1nc(=O)o[nH]1
IC50 [2]: > 30 µM | IC50 [1]: 4.6 µM | IC50 (Glutamate receptor 2): > 100 µM | ED50 (Mus musculus): > 100 mg/kg | Activity [4]: inactive | Activity [5]: inactive | IC50 [3]: > 30 µM | IC50 (Glutamate receptor 3): > 100 µM | Activity [6]: inactive | IC50 (Glutamate receptor 1): > 100 µM | Activity [7]: inactive | IC50 (Glutamate receptor 4): > 100 µM

O=C(Nc1cccc(Br)c1)Nc1cc(Cl)ccc1C(=O)O
IC50 (Glutamate receptor 2): > 100 µM | Activity [4]: inactive | Activity [5]: inactive | IC50 (Glutamate receptor 3): > 100 µM | Activity [6]: inactive | IC50 (Glutamate receptor 1): > 100 µM | Activity [7]: inactive | IC50 (Glutamate receptor 4): > 100 µM

O=C(Nc1cccc(C(F)(F)F)c1)Nc1cc(Cl)ccc1O
IC50 [1]: > 30 µM

O=C(Nc1cccc(C(F)(F)F)c1)Nc1cc(Cl)ccc1[N+](=O)[O-]
IC50 [1]: > 3 µM

Nc1ccc(Cl)cc1NC(=O)Nc1cccc(C(F)(F)F)c1
IC50 [1]: > 30 µM

O=C(Nc1cccc(Br)c1)Nc1cc(Cl)ccc1-c1nnn[nH]1
IC50 [2]: > 30 µM | IC50 [1]: 2 µM | IC50 (Glutamate receptor 2): > 100 µM | ED50 (Mus musculus): 5.5 mg/kg | Activity [4]: inactive | Activity [5]: inactive | IC50 [3]: > 10 µM | IC50 (Glutamate receptor 3): > 100 µM | Activity [6]: inactive | IC50 (Glutamate receptor 1): > 100 µM | Activity [7]: inactive | IC50 (Glutamate receptor 4): > 100 µM

COC(=O)c1ccc(Cl)cc1NC(=O)Nc1cccc(Br)c1
IC50 [1]: > 30 µM

O=C(O)CCc1ccc(Cl)cc1NC(=O)Nc1cccc(Br)c1
IC50 [1]: > 30 µM

Reference: ChEMBL document CHEMBL1149316, “Bioisosteric modifications of 2-arylureidobenzoic acids: selective noncompetitive antagonists for the homomeric kainate receptor subtype GluR5” (J Med Chem, 2004)
